By Ki is commonly meant a measure of affinity in units of concentration, obtained from inhibition or displacement. Usually IC50 stands for the concentration at which inhibition is half-maximal. A lower IC50 goes with inhibition by little substance.

Assay [1] addresses Tumour suppressor p53/oncoprotein Mdm2 (Homo sapiens, UniProt Q00987). Kind of assay: Inhibition of Mdm2-p53 protein interaction preincubated for 1 hr by fluorescence polarization assay.
The next assay relates to SAOS-2. Kind of assay: Antitumor activity against p53 deficient human Saos2 cells after 72 hrs by MTT assay. As to conditions: SAOS-2, 72 h. Type of assay: functional, cell-based. The method, boiled down: (§1)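 Cells seeded at 5-6 × 10⁴ per well and cultured 24 h, then exposed to a range of compound concentrations in triplicate wells; vehicle control 0.1% DMSO. After 72 h, MTT (5 mg/mL solution) added, plate shaken 1 min, then incubated 4 h at 37 °C. Formazan dissolved in DMSO and absorbance read at 570 nm. Drug-free wells served as blanks. IC50 = 50% growth inhibition.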

Assay [2] deals with U2OS. Kind of assay: Antitumor activity against human U2OS cells expressing wild type p53 after 72 hrs by MTT assay. Type of assay: functional, cell-based. In outline:
as §1
(In general: Formazan colour is commonly taken as a measure of viable cells.)

Assay [3] deals with U2OS. Kind of assay: Ratio of nutlin-3a IC50 to compound IC50 for human U2OS cells expressing wild type p53. Type of assay: functional.

Chain of Tumour suppressor p53/oncoprotein Mdm2 (P04637 whole entry): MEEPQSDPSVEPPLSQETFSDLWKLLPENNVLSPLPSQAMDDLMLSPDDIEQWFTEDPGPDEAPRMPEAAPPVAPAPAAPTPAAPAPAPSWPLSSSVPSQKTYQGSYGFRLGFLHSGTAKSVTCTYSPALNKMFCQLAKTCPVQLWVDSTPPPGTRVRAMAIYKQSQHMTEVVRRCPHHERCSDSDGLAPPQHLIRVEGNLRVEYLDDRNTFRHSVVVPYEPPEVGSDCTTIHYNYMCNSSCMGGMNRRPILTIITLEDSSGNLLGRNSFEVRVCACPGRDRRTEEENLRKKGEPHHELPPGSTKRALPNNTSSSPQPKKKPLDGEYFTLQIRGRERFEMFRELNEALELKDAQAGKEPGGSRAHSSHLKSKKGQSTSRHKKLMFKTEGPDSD
Chain of Tumour suppressor p53/oncoprotein Mdm2 (Q00987 whole entry): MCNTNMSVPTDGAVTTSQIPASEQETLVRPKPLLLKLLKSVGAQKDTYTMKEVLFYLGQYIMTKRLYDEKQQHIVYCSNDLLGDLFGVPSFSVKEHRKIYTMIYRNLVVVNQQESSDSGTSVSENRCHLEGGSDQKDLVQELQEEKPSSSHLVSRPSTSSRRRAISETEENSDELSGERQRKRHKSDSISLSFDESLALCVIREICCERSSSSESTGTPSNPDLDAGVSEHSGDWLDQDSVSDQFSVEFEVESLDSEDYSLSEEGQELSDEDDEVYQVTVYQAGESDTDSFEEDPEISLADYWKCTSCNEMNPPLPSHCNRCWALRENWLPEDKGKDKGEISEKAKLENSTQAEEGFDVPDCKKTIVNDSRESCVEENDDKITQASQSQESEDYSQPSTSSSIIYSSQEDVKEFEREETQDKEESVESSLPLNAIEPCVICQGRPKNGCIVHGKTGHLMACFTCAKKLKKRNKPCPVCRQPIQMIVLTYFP

For the compound `COC(=O)C(c1ccc(Cl)cc1)N1C(=O)c2ccc(NCc3ccc(Br)cc3)cc2NC(=S)C1c1ccc(Cl)cc1` (configuration not stated), in assay [1], the Ki is more than 100 µM. Besides, the half-inhibitory concentration (IC50) was determined as 13.8 µM in the assay on SAOS-2 and 14.7 µM in the assay on U2OS [2].
For `COC(=O)C(c1ccc(Cl)cc1)N1C(=O)c2ccccc2NC(=O)C1c1ccc(Cl)cc1` (configuration not stated), the Ki in assay [1] worked out at 10.6 µM. In addition, the IC50 is 5.58 µM in the assay with SAOS-2 and 13.9 µM in the assay on U2OS [2].
As for `COC(=O)C(c1ccc(Cl)cc1)N1C(=O)c2ccccc2NC(=S)C1c1ccc(Cl)cc1` (configuration not stated), affinity in assay [1] was put at a Ki of 0.52 µM. In addition, the IC50 in the assay with SAOS-2 worked out at 6.55 µM; in the assay with U2OS [2] it was 13.7 µM.
In the case of `CCCNc1ccc2c(c1)NC(=S)C(c1ccc(Cl)cc1)N(C(C(=O)OC)c1ccc(Cl)cc1)C2=O` (configuration not stated), affinity in assay [1] was put at a Ki of 1.02 µM. Besides, the values for the IC50 in the assay on SAOS-2 and with U2OS [2] were 12.4 µM and 91.2 µM, respectively.
With `COC(=O)C(c1ccc(Cl)cc1)N1C(=O)c2ccc(NCc3ccccc3)cc2NC(=S)C1c1ccc(Cl)cc1` (configuration not stated), the affinity in assay [1] corresponds to a Ki of 2.26 µM. Also, the results for the IC50 in the assay with SAOS-2 and in the assay with U2OS [2] were 17.8 µM and more than 100 µM, respectively.
For `COC(=O)C(c1ccc(Cl)cc1)N1C(=O)c2ccc(NCc3ccc(Cl)cc3)cc2NC(=S)C1c1ccc(Cl)cc1` (configuration not stated), the Ki in assay [1] was more than 100 µM. The IC50 with SAOS-2 stood at 13.3 µM; in the assay on U2OS [2] it was 20.9 µM.
For the compound `COC(=O)C(c1ccc(Cl)cc1)N1C(=O)c2ccc(NCC(C)(C)C)cc2NC(=S)C1c1ccc(Cl)cc1` (configuration not stated), the Ki in assay [1] was more than 100 µM. In addition, the IC50 in the assay on SAOS-2 worked out at 2.19 µM; in the assay on U2OS [2], 18 µM.
`COC(=O)C(c1ccc(Cl)cc1)N1C(=O)c2ccc(NCC(C)C)cc2NC(=S)C1c1ccc(Cl)cc1` (configuration not stated): in assay [1], the affinity corresponds to a Ki of 0.32 µM. Also, the IC50 is 15.7 µM with SAOS-2 and more than 100 µM in the assay with U2OS [2].
`CCCCCNc1ccc2c(c1)NC(=S)C(c1ccc(Cl)cc1)N(C(C(=O)OC)c1ccc(Cl)cc1)C2=O` (configuration not stated): affinity in assay [1] was put at a Ki of 15 µM. Also, the 50% inhibitory concentration (IC50) is 20.7 µM in the assay on SAOS-2 and more than 100 µM in the assay on U2OS [2].
Regarding `CCCCNc1ccc2c(c1)NC(=S)C(c1ccc(Cl)cc1)N(C(C(=O)OC)c1ccc(Cl)cc1)C2=O` (configuration not stated), the affinity in assay [1] corresponds to a Ki of 49.6 µM. For the same compound, the IC50 was 27.9 µM in the assay on SAOS-2 and more than 100 µM with U2OS [2].
Compound `COC(=O)C(c1ccc(Cl)cc1)N1C(=O)c2ccc(NCC3CC3)cc2NC(=S)C1c1ccc(Cl)cc1` (configuration not stated) gave a Ki in assay [1] of 3.43 µM. In addition, the IC50 in the assay on SAOS-2 is 19 µM; in the assay with U2OS [2] it was more than 100 µM.
On to `COC(=O)C(c1ccc(Cl)cc1)N1C(=O)c2ccc(NCc3ccc(C(F)(F)F)cc3)cc2NC(=S)C1c1ccc(Cl)cc1` (configuration not stated), for which the Ki in assay [1] is 5.34 µM. For the same compound, the IC50 was 2.87 µM in the assay with SAOS-2 and 1.06 µM in the assay with U2OS [2]. Moreover, the “Ratio IC50” value in the assay with U2OS [3] is 23.
For `COC(=O)C(c1ccc(Cl)cc1)N1C(=O)c2ccc(NCC3CCCCC3)cc2NC(=S)C1c1ccc(Cl)cc1` (configuration not stated), the Ki in assay [1] is more than 100 µM. In addition, the IC50 is 72.2 µM in the assay with SAOS-2 and more than 100 µM with U2OS [2].
`COC(=O)C(c1ccc(Cl)cc1)N1C(=O)c2ccc(NCc3ccc4ccccc4c3)cc2NC(=S)C1c1ccc(Cl)cc1` (configuration not stated) came in with a Ki in assay [1] of more than 100 µM. Further, the values for the IC50 in the assay on SAOS-2 and in the assay on U2OS [2] were 91.7 µM and more than 100 µM, respectively.
Compound `COC(=O)C(c1ccc(Cl)cc1)N1C(=O)c2ccc(NCc3ccc(OC)cc3)cc2NC(=S)C1c1ccc(Cl)cc1` (configuration not stated) had a Ki in assay [1] of more than 100 µM. Also, the IC50 was 88.1 µM in the assay on SAOS-2 and more than 100 µM in the assay with U2OS [2].
In the case of `COC(=O)C(c1ccc(Cl)cc1)N1C(=O)c2ccc(NCc3ccsc3)cc2NC(=S)C1c1ccc(Cl)cc1` (configuration not stated), the Ki in assay [1] is more than 100 µM. Moreover, the IC50 with SAOS-2 is 3.37 µM; with U2OS [2] it was more than 100 µM.
As for `COC(=O)C(c1ccc(Cl)cc1)N1C(=O)c2ccc(NCc3ccc(F)cc3)cc2NC(=S)C1c1ccc(Cl)cc1` (configuration not stated), the Ki in assay [1] came out at 1.71 µM. Also, the half-inhibitory concentration (IC50) in the assay on SAOS-2 came to 9.81 µM; with U2OS [2] it was 30.6 µM.
In assay [1], `COC(=O)C(c1ccc(Cl)cc1)N1C(=O)c2ccc(NCc3ccco3)cc2NC(=S)C1c1ccc(Cl)cc1` (configuration not stated) registered an inhibition constant (Ki) of 43.1 µM. Further, the IC50 in the assay with SAOS-2 came out at 11.3 µM; in the assay on U2OS [2], 48.5 µM.
Take `COc1ccc(C2=N[C@@H](c3ccc(Cl)cc3)[C@@H](c3ccc(Cl)cc3)N2C(=O)N2CCNC(=O)C2)c(OC(C)C)c1` [NUTLIN-3]: the IC50 in the assay on SAOS-2 came out at 54.4 µM; in the assay with U2OS [2], 24.6 µM.
